According to article PMC6431292 (Journal of molecular biology, 2018):
Positions count from the first letter of the chain named.

How the values were obtained:
Format in all cases: binding
[1] = target: T1, BLVRB (biliverdin reductase B) (Homo sapiens, UniProt P30043); test: NMR titration
T1 sequence (P30043 1-206): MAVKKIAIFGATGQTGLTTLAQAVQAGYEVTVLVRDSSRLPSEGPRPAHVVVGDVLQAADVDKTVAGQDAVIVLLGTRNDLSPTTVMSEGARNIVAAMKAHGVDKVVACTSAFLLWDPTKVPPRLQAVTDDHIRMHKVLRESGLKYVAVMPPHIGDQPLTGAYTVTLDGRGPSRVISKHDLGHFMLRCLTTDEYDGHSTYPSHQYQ

[2] = target: T1, BLVRB (biliverdin reductase B); test: isothermal titration calorimetry
[3] = target: T2, BLVRB (biliverdin reductase B) (Homo sapiens, UniProt P30043, R78A); test: isothermal titration calorimetry
T2 sequence (P30043 1-206 R78A): T1 sequence (P30043 1-206) with R78A
How it was run: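 Human BLVRB (R78A mutant) expressed in E. coli BL21/DE3 with a cleavable N-terminal His-tag, Ni-purified under denaturing conditions, refolded by dialysis, tag removed, then gel-filtered. ITC used 100 μM enzyme in the cell, titrated with reduced or oxidized coenzyme (freshly prepared) at 1 mM. Buffer was 50 mM Bis–Tris pH 6.5, 50 mM NaCl, 1 mM DTT, at 20 °C. Runs were done in duplicate.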

Kd [1] [nM]	Kd [2] [nM]	Kd [3] [nM]	SMILES
590000 ± 80000			Cc1cc2nc3c(=O)[nH]c(=O)nc-3n(C[C@H](O)[C@H](O)[C@H](O)COP(=O)(O)OP(=O)(O)OC[C@H]3O[C@@H](n4cnc5c(N)ncnc54)[C@H](O)[C@@H]3O)c2cc1C [FAD]
	300 ± 200		NC(=O)C1=CN([C@@H]2O[C@H](COP(=O)(O)OP(=O)(O)OC[C@H]3O[C@@H](n4cnc5c(N)ncnc54)[C@H](OP(=O)(O)O)[C@@H]3O)[C@@H](O)[C@H]2O)C=CC1 [NADPH]
	400 ± 200	2800 ± 200	NC(=O)c1ccc[n+]([C@@H]2O[C@H](COP(=O)(O)OP(=O)(O)OC[C@H]3O[C@@H](n4cnc5c(N)ncnc54)[C@H](OP(=O)(O)O)[C@@H]3O)[C@@H](O)[C@H]2O)c1 [NADP^+]
